Assays:
[1] = target: T1, Serotonin 2 (5-HT2) receptor (Rattus norvegicus, UniProt P30994+P08909+P14842); experiment: Affinity towards [3H]- ketanserin-labeled 5-hydroxytryptamine 2 receptor sites in rat cortical homogenates
Procedure, shortened: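 Label was 0.4 nM [3H]ketanserin, with 11 competitor concentrations run in triplicate and nonspecific binding defined by 1 μM cinanserin. Bound ligand was filtered onto glass fibre and counted by scintillation. IC50 came from nonlinear regression; Ki = IC50/(1+[D]/KD).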

[2] = organism: Rattus norvegicus; experiment: The number of animals responding per number of animals receiving the drug (4/4)in the stimulus-generation studies, was calculated at dose 0.7 mg / kg; format: functional
Procedure, shortened: (§1)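 Male Sprague-Dawley rats were trained to discriminate 0.2 mg/kg ip training drug from saline (two levers, VI 15-s, milk reward). Test doses were given ip 15 min pre-session in random order to groups of 3–6. In the 2.5-min extinction session, rats making fewer than five total responses were counted as disrupted. N is animals responding over animals dosed.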

[3] = organism: Rattus norvegicus; experiment: The number of animals responding per number of animals receiving the drug (3/3)in the stimulus-generation studies, was calculated at dose 1.2 mg / kg; format: functional; procedure, shortened: as §1
[4] = organism: Rattus norvegicus; experiment: The number of animals responding per number of animals receiving the drug(3/4) in the stimulus-generation studies, was calculated at dose 2.2 mg / kg; format: functional; procedure, shortened: as §1
[5] = organism: Rattus norvegicus; experiment: The number of responses made on the (R)(-)-DOB appropriate level, generation studies was calculated at dose 1.2 mg / kg; format: functional
Procedure, shortened: (§2)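 Male Sprague-Dawley rats (n = 6) were trained on a two-lever operant task for sweetened-milk reward to discriminate 0.2 mg/kg (R)-(-)-DOB-HCl ip from 1.0 mL/kg 0.9% saline, with a VI 15-s schedule and 15-min sessions. Test doses were given ip 15 min before a 2.5-min extinction session, in random order, to groups of 3-6 rats. Read-out was % drug-lever responses; fewer than five total responses counted as disrupted.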

[6] = organism: Rattus norvegicus; experiment: The mean responses per minute during the 2.5 min extinction session in the stimulus-generation studies was calculated at dose 2.2 mg / kg; format: functional
Procedure, shortened: (§3)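 Rats were trained on a two-lever drug-versus-saline discrimination (0.2 mg/kg ip training dose, VI 15-s, food reward). Challenge doses were given ip 15 min before a 2.5-min extinction test, in random order, to groups of 3–6 rats, with at least three training sessions between tests. Response rate is responses per minute over the extinction session.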

[7] = organism: Rattus norvegicus; experiment: The number of responses made on the (R)(-)-DOB appropriate level, generation studies was calculated at dose 2.0 mg / kg; format: functional; procedure, shortened: as §2
[8] = organism: Rattus norvegicus; experiment: The mean responses per minute during the 2.5 min extinction session in the stimulus-generation studies was calculated at dose 1.2 mg / kg; format: functional; procedure, shortened: as §3
[9] = target: T1, Serotonin 2 (5-HT2) receptor; experiment: Affinity towards [3H]- DOB -labeled 5-hydroxytryptamine 2 receptor sites in rat cortical homogenates
[10] = organism: Rattus norvegicus; experiment: The number of responses made on the (R)(-)-DOB appropriate level, generation studies was calculated at dose 2.2 mg / kg; format: functional; procedure, shortened: as §2
[11] = organism: Rattus norvegicus; experiment: The mean responses per minute during the 2.5 min extinction session in the stimulus-generation studies was calculated at dose 0.7 mg / kg; format: functional; procedure, shortened: as §3
[12] = organism: Rattus norvegicus; experiment: The mean responses per minute during the 2.5 min extinction session in the stimulus-generation studies was calculated at dose 2.0 mg / kg; format: functional; procedure, shortened: as §3
[13] = organism: Rattus norvegicus; experiment: The number of responses made on the (R)(-)-DOB appropriate level, generation studies was calculated at dose 0.7 mg / kg; format: functional; procedure, shortened: as §2
[14] = organism: Rattus norvegicus; experiment: The number of animals responding per number of animals receiving the drug (4/4)in the stimulus-generation studies, was calculated at dose 2.0 mg / kg; format: functional; procedure, shortened: as §1
[15] = organism: Rattus norvegicus; experiment: The number of animals responding per number of animals receiving the drug(3/3) in the stimulus-generation studies was calculated at dose 0.2 mg / kg; format: functional; procedure, shortened: as §1
[16] = organism: Rattus norvegicus; experiment: The number of animals responding per number of animals receiving the drug(3/3) in the stimulus-generation studies was calculated at dose 0.7 mg / kg; format: functional; procedure, shortened: as §1
[17] = organism: Rattus norvegicus; experiment: The number of responses made on the (R)(-)-DOB appropriate level, generation studies was calculated at dose 1.1 mg / kg; format: functional; procedure, shortened: as §2
[18] = organism: Rattus norvegicus; experiment: The number of animals responding per number of animals receiving the drug(3/4) in the stimulus-generation studies was calculated at dose 0.4 mg / kg; format: functional; procedure, shortened: as §1
[19] = organism: Rattus norvegicus; experiment: The number of responses made on the (R)(-)-DOB appropriate level, generation studies was calculated at dose 0.2 mg / kg; format: functional; procedure, shortened: as §2
[20] = organism: Rattus norvegicus; experiment: The mean responses per minute during the 2.5 min extinction session in the stimulus-generation studies was calculated at dose 0.4 mg / kg; format: functional; procedure, shortened: as §3
[21] = organism: Rattus norvegicus; experiment: The compound was tested for effective dose ( ED 50) against stimulus generation with rats trained to discriminate (R) (-)-DOB from saline.; format: functional
Procedure, shortened: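 Male Sprague-Dawley rats (n = 6) on a two-lever operant task for sweetened milk, VI 15-s schedule. Trained to discriminate 0.2 mg/kg ip training drug from 1.0 mL/kg 0.9% saline, 15 min pre-session. Test doses were given ip in random order to groups of 3–6, with 15-min pretreatment and a 2.5-min extinction session. ED50 was calculated from dose-response data.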

[22] = organism: Rattus norvegicus; experiment: The number of animals responding per number of animals receiving the drug(4/4) in the stimulus-generation studies was calculated at dose 1.1 mg / kg; format: functional; procedure, shortened: as §1
[23] = organism: Rattus norvegicus; experiment: The mean responses per minute during the 2.5 min extinction session in the stimulus-generation studies was calculated at dose 0.2 mg / kg; format: functional; procedure, shortened: as §3
[24] = organism: Rattus norvegicus; experiment: The number of responses made on the (R)(-)-DOB appropriate level, generation studies was calculated at dose 0.4 mg / kg; format: functional; procedure, shortened: as §2
[25] = organism: Rattus norvegicus; experiment: The mean responses per minute during the 2.5 min extinction session in the stimulus-generation studies was calculated at dose 1.1 mg / kg; format: functional; procedure, shortened: as §3

For `COc1cc(CC(C)[N+](C)(C)C)c(OC)cc1Br.[I-]` (configuration not stated), the Ki [1] was over 25 µM, the “No. of animals responding/animals receiving drug” value [2] was 4 and the “No. of animals responding/animals receiving drug” value [3] was 3. The “No. of animals responding/animals receiving drug” value [4] was 3, the Responding [5] was 9% and the Response rate [6] was 3.7. It also gave a Responding [7] of 38%, a Response rate [8] of 11.9 and a Ki [9] of 8.25 µM. The Responding [10] was 3%, the Response rate [11] was 16.2 and the Response rate [12] was 7.3. For the same molecule, the Responding [13] was 3% and the “No. of animals responding/animals receiving drug” value [14] was 4.

`COc1cc(C[C@H](C)N)c(OC)cc1Br` was tested, and the “No. of animals responding/animals receiving drug” value [15] was 3, the “No. of animals responding/animals receiving drug” value [16] was 3 and the Responding [17] was 82%. The “No. of animals responding/animals receiving drug” value [18] was 3, the Responding [19] was 3% and the Response rate [20] was 10.5. For the same molecule, the ED50 [21] was 0.56 mg/kg, the Response rate [11] was 10.8 and the “No. of animals responding/animals receiving drug” value [22] was 4. For the same molecule, the Response rate [23] was 12, the Responding [24] was 48% and the Responding [13] was 63%. The Response rate [25] was 10.8.

From ChEMBL document CHEMBL1123747, “N-methyl derivatives of the 5-HT2 agonist 1-(4-bromo-2,5-dimethoxyphenyl)-2-aminopropane” (J Med Chem, 1987)
